Experimental data gathered from unrelated publications.
Compare with care: the assays were run in different laboratories.
Cell line: NCI-H460
Effect on: cell growth or viability

| Compound | assay | setting | endpoint | value |
| --- | --- | --- | --- | --- |
| CCCCCCCCCCCCCCCCCCOc1cccc(CC(=O)OCC[N+]2(C)CCCCC2)c1 | SRB | 10 µM | inhibition | 0.88% |
| COc1ccc(NC(=O)Nc2cccc(-c3cn(Cc4cccc(Cl)c4)nn3)c2)cc1 | CCK-8 | 50 µM, 72 h | viability | 105% |
| C[C@H](Nc1ccc2c(c1)OCCn1cc(N3C(=O)OC[C@H]3C(F)F)nc1-2)C(N)=O | ATP luminescence | 5 days | EC50 | 2.9 µM |
| Clc1ccc(-c2cc(CNc3cccc4cccnc34)on2)c(Cl)c1 | MTS | 72 h | IC50 | > 100 µM |
| COc1ccc(NC(=O)Nc2cccc(-c3cn(Cc4ccc(Br)cc4)nn3)c2)cc1 | CCK-8 | 50 µM, 72 h | viability | 106% |
| CCCCCCCCCCCCCCCCCCOc1cccc(CC(=O)OCC[N+]2(C)CCOCC2)c1 | SRB | 10 µM | inhibition | 1% |
| O=C(CSc1nc2ccccc2s1)N/N=C/c1ccc(OCC(=O)Nc2cccc(Cl)c2)cc1 | MTS | 72 h | IC50 | 29.6 µM |
| N#Cc1ccc(-c2cc(CNc3cccc4cccnc34)on2)cc1 | MTS | 72 h | IC50 | > 100 µM |
| COc1ccc(NC(=O)Nc2ccc(-c3cn(Cc4cccc(Cl)c4)nn3)cc2)cc1 | CCK-8 | 50 µM, 72 h | viability | 87.4% |
| CCCCCCCCCCCCCCCCCCOCC(COP(=O)([O-])OCC[N+](C)(C)C)OC (stereo not drawn) | SRB | 10 µM | inhibition | 53.6% |
| FC(F)(F)c1ccc(-c2cc(COc3cc(C(F)(F)F)nc4ccccc34)on2)cc1 | MTS | 72 h | IC50 | > 100 µM |
| CCCCCCCCCCCCCCCCCCOc1ccc(CC(=O)OCC[N+]2(C)CCCC2)cc1 | SRB | 10 µM | inhibition | 0.31% |
| O=c1cc(OCc2cc(-c3ccc(C(F)(F)F)cc3)no2)c2ccccc2o1 | MTS | 72 h | IC50 | > 100 µM |
| O=C(CSc1nc2ccccc2s1)N/N=C/c1ccc(OCC(=O)Nc2cccc(Br)c2)cc1 | MTS | 72 h | IC50 | 32.1 µM |
| COc1ccc(NC(=O)NCc2cn(Cc3ccccc3C)nn2)cc1 | CCK-8 | 50 µM, 72 h | viability | 106% |
| c1ccc(-c2cc(CNc3cccc4cccnc34)on2)cc1 | MTS | 72 h | IC50 | > 100 µM |
| CCCCCCCCCCCCCCCCCCOc1ccccc1CC(=O)OCCC[N+](C)(C)C | SRB | 10 µM | inhibition | 19.9% |
| COc1ccc(NC(=O)Nc2cccc(-c3cn(Cc4ccc(C)cc4)nn3)c2)cc1 | CCK-8 | 50 µM, 72 h | viability | 102% |
